# Results from different studies.
# Compare with care: the assays were run in different laboratories.
# Target: Serine/threonine-protein kinase PknB (pknB, Mycobacterium tuberculosis, UniProt P9WI81)
Compound,read-out,technique,concentration,remaining binding
c1cnn2ncc(-c3ccnc(N4CCC45COC5)n3)c2c1,binding,,1 µM,79%
CNC(=O)Nc1ccc2c(c1)[C@@]1(CC2)OC(=O)N(CC(=O)N(Cc2ccc(F)cc2)[C@@H](C)C(F)(F)F)C1=O,cell-free assay,competition with immobilised ligand,1 µM,84%
CN(C)c1ncc(F)c(-c2cnn3ncccc23)n1,binding,,1 µM,87%
c1cncc(-c2cccc(Nc3nccc(NC4CCCCC4)n3)c2)c1,binding,competition with immobilised ligand,10 µM,89%
Nc1ncc2c(n1)-c1c([nH]c3ccc(C#CC4CC4)cc13)CCCC2,binding,competition with immobilised ligand,1 µM,90%
N[C@H]1CCN(c2nccc(-c3cnn4ncccc34)n2)C1,binding,,1 µM,98%
COc1cnc(Nc2cccc(S(N)(=O)=O)c2)nc1N1CCN(c2ccccc2)C(=O)C1,binding,competition with immobilised ligand,1 µM,86%
O=C(NCCCC1CCCCC1)c1ccc(CNC(=O)c2cnn(-c3ccccc3)c2C(F)(F)F)cc1,cell-free assay,competition with immobilised ligand,0.1 µM,100%
F[C@@H]1CCN(c2nccc(-c3cnn4ncccc34)n2)C1,binding,,1 µM,100%
COc1ccc2c(c1)O[C@@H](c1ccc(OC)c(OC)c1)C[C@H]2NC(=O)C1(c2ccc3c(c2)OC(F)(F)O3)CC1,cell-free assay,competition with immobilised ligand,1 µM,85%
CNC(=O)[C@@H]1CC[C@@H](n2c(-c3ccc4cnccc4c3)nc3ccc(C(=O)NCc4cccc(C(N)=O)c4)cc32)C1,binding,competition with immobilised ligand,1 µM,96%
CC1=C(C#N)C(c2ccc3c(c2)c(NC(=O)c2ccccc2C)nn3C)C(C#N)=C(C)N1,cell-free assay,competition with immobilised ligand,1 µM,97%
C=CC(=O)N1CCC(C(=O)NCC(=O)N2CCN(c3nc(-c4cnc(N)nc4C(F)F)nc(N4CCOCC4)n3)CC2)CC1,binding,competition with immobilised ligand,1 µM,67%
CS(=O)(=O)N1CCCC(NC(=O)[C@H](CCC2CCCCC2)NC(=O)c2ccc(CNc3ncnc4c3nnn4-c3ccccc3)cc2)C1 (stereo partly drawn),cell-free assay,competition with immobilised ligand,0.1 µM,90%
O=C(NCC1CCOCC1)c1n[nH]cc1NC(=O)c1c(F)cccc1F,binding,competition with immobilised ligand,1 µM,99%
